Experiments:
[1] = Cytotoxicity against human UACC62 cells after 48 hrs by SRB assay; type: functional; settings: UACC-62, 48 h
How it was run: (§1)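 NCI-60 five-dose screen. Compounds dissolved in DMSO/H2O and tested at five 10-fold dilutions (10^-4 to 10^-8 M) for 48 h. Growth read by sulforhodamine B optical density at time zero and after 48 h of exposure to compound or vehicle. Percent growth calculated against control. GI50 is the molar concentration giving 50% reduction in net cell growth relative to cell number on day 0.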

[2] = test system: U-251; assay: Cytotoxicity against human U251 cells after 48 hrs by SRB assay; type: functional; settings: U-251, 48 h; how it was run: as §1
[3] = test system: MDA-MB-231; assay: Cytotoxicity against human MDA-MB-231 cells after 48 hrs by SRB assay; type: functional; settings: MDA-MB-231, 48 h
How it was run: (§2)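 NCI-60 five-dose screen: compounds dissolved in DMSO/H2O, tested at five 10-fold dilutions (10^-4 to 10^-8 M) for 48 h. Growth measured by sulforhodamine B optical density at time zero and after 48 h drug or vehicle exposure. Percentage growth calculated relative to control. GI50 is the molar concentration giving 50% reduction in net cell growth versus day-0 cell numbers.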

[4] = Cytotoxicity against human OVCAR5 cells after 48 hrs by SRB assay; type: functional; settings: OVCAR-5, 48 h; how it was run: as §2
[5] = test system: NCI-H226; assay: Cytotoxicity against human NCI-H226 cells after 48 hrs by SRB assay; type: functional; settings: NCI-H226, 48 h; how it was run: as §2
[6] = Cytotoxicity against human LOXIMVI cells after 48 hrs by SRB assay; type: functional; settings: LOX IMVI; how it was run: as §2
[7] = Cytotoxicity against human SNB75 cells after 48 hrs by SRB assay; type: functional; settings: SNB-75, 48 h; how it was run: as §2
[8] = Cytotoxicity against human SF268 cells after 48 hrs by SRB assay; type: functional; settings: SF-268, 48 h; how it was run: as §2
[9] = Cytotoxicity against human OVCAR4 cells after 48 hrs by SRB assay; type: functional; settings: OVCAR-4, 48 h; how it was run: as §2
[10] = Cytotoxicity against human HCT15 cells after 48 hrs by SRB assay; type: functional; settings: HCT-15, 48 h; how it was run: as §2
[11] = test system: HT-29; assay: Cytotoxicity against human HT-29 cells after 48 hrs by SRB assay; type: functional; settings: HT-29, 48 h; how it was run: as §2
[12] = Cytotoxicity against human MOLT4 cells after 48 hrs by SRB assay; type: functional; settings: MOLT-4, 48 h; how it was run: as §2
[13] = test system: SK-MEL-28; assay: Cytotoxicity against human SK-MEL-28 cells after 48 hrs by SRB assay; type: functional; settings: SK-MEL-28, 48 h; how it was run: as §2
[14] = Cytotoxicity against human SNB19 cells after 48 hrs by SRB assay; type: functional; settings: SNB-19, 48 h; how it was run: as §2
[15] = Cytotoxicity against human RPMI8226 cells after 48 hrs by SRB assay; type: functional; settings: RPMI-8226, 48 h; how it was run: as §2
[16] = Cytotoxicity against human SF295 cells after 48 hrs by SRB assay; type: functional; settings: SF-295, 48 h; how it was run: as §2
[17] = test system: M14; assay: Cytotoxicity against human M14 cells after 48 hrs by SRB assay; type: functional; settings: M14, 48 h; how it was run: as §2
[18] = Cytotoxicity against human COLO205 cells after 48 hrs by SRB assay; type: functional; settings: COLO 205, 48 h; how it was run: as §2
[19] = Cytotoxicity against human BT549 cells after 48 hrs by SRB assay; type: functional; settings: BT-549, 48 h; how it was run: as §2
[20] = test system: NCI-H460; assay: Cytotoxicity against human NCI-H460 cells after 48 hrs by SRB assay; type: functional; settings: NCI-H460, 48 h; how it was run: as §2
[21] = test system: MDA-MB-468; assay: Cytotoxicity against human MDA-MB-468 cells after 48 hrs by SRB assay; type: functional; settings: MDA-MB-468, 48 h; how it was run: as §2
[22] = Cytotoxicity against human DU145 cells after 48 hrs by SRB assay; type: functional; settings: DU-145, 48 h; how it was run: as §2
[23] = test system: SR; assay: Cytotoxicity against human SR cells after 48 hrs by SRB assay; type: functional; how it was run: as §2
[24] = test system: NCI-H23; assay: Cytotoxicity against human NCI-H23 cells after 48 hrs by SRB assay; type: functional; settings: NCI-H23, 48 h; how it was run: as §2
[25] = test system: 786-0; assay: Cytotoxicity against human 786-0 cells after 48 hrs by SRB assay; type: functional; settings: 786-0, 48 h; how it was run: as §2
[26] = target: Tubulin (Sus scrofa, UniProt P02554+P02550); assay: Inhibition of porcine brain tubulin polymerization by spectrophotometric analysis
How it was run: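 Tubulin at 4 mg/mL in cold 80 mM PIPES pH 6.9 with 2 mM MgCl2, 0.5 mM EGTA, GTP and 10% glycerol. Compound (added as 10x stock in 50% DMSO) or DMSO was preincubated 2 min at 37 °C in a prewarmed plate. Cold tubulin was then added, and polymerization at 37 °C was followed by A340 over time. Dose-response, mean ± s.d., n=3.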

[27] = test system: K562; assay: Cytotoxicity against human K562 cells after 48 hrs by SRB assay; type: functional; settings: K562, 48 h; how it was run: as §2
[28] = test system: MDA-MB-435; assay: Cytotoxicity against human MDA-MB-435 cells after 48 hrs by SRB assay; type: functional; settings: MDA-MB-435, 48 h; how it was run: as §2
[29] = Cytotoxicity against human UACC257 cells after 48 hrs by SRB assay; type: functional; settings: UACC-257, 48 h; how it was run: as §1
[30] = Cytotoxicity against human HCT116 cells after 48 hrs by SRB assay; type: functional; settings: HCT-116, 48 h; how it was run: as §2
[31] = test system: T47D; assay: Cytotoxicity against human T47D cells after 48 hrs by SRB assay; type: functional; how it was run: as §1
[32] = Cytotoxicity against human HL-60(TB) cells after 48 hrs by SRB assay; type: functional; settings: HL-60, 48 h; how it was run: as §2
[33] = test system: MCF7; assay: Cytotoxicity against human MCF7 cells after 48 hrs by SRB assay; type: functional; settings: MCF7, 48 h; how it was run: as §2
[34] = Cytotoxicity against human TK10 cells after 48 hrs by SRB assay; type: functional; settings: TK-10, 48 h; how it was run: as §1
[35] = Cytotoxicity against human OVCAR8 cells after 48 hrs by SRB assay; type: functional; settings: OVCAR-8, 48 h; how it was run: as §2
[36] = test system: NCI-H522; assay: Cytotoxicity against human NCI-H522 cells after 48 hrs by SRB assay; type: functional; settings: NCI-H522, 48 h; how it was run: as §2
[37] = Cytotoxicity against human SKOV3 cells after 48 hrs by SRB assay; type: functional; settings: SK-OV-3, 48 h; how it was run: as §2
[38] = Cytotoxicity against human SW620 cells after 48 hrs by SRB assay; type: functional; settings: SW-620, 48 h; how it was run: as §2
[39] = test system: SK-MEL-2; assay: Cytotoxicity against human SK-MEL-2 cells after 48 hrs by SRB assay; type: functional; settings: SK-MEL-2, 48 h; how it was run: as §2
[40] = Cytotoxicity against human SF539 cells after 48 hrs by SRB assay; type: functional; settings: SF-539, 48 h; how it was run: as §2
[41] = test system: SN12C; assay: Cytotoxicity against human SN12C cells after 48 hrs by SRB assay; type: functional; how it was run: as §2
[42] = Cytotoxicity against human Caki1 cells after 48 hrs by SRB assay; type: functional; settings: CAKI-1, 48 h; how it was run: as §2
[43] = Cytotoxicity against human NCI-ADR-RES cells after 48 hrs by SRB assay; type: functional; how it was run: as §2
[44] = test system: A498; assay: Cytotoxicity against human A498 cells after 48 hrs by SRB assay; type: functional; settings: A498, 48 h; how it was run: as §2
[45] = Cytotoxicity against human OVCAR3 cells after 48 hrs by SRB assay; type: functional; settings: OVCAR-3, 48 h; how it was run: as §2
[46] = test system: CCRF-CEM; assay: Cytotoxicity against human CCRF-CEM cells after 48 hrs by SRB assay; type: functional; how it was run: as §2
[47] = test system: KM12; assay: Cytotoxicity against human KM12 cells after 48 hrs by SRB assay; type: functional; settings: KM12, 48 h; how it was run: as §2
[48] = Cytotoxicity against human Hs 578T cells after 48 hrs by SRB assay; type: functional; how it was run: as §2
[49] = test system: ACHN; assay: Cytotoxicity against human ACHN cells after 48 hrs by SRB assay; type: functional; how it was run: as §2
[50] = Cytotoxicity against human HCC2998 cells after 48 hrs by SRB assay; type: functional; settings: HCC 2998, 48 h; how it was run: as §2
[51] = Cytotoxicity against human UO31 cells after 48 hrs by SRB assay; type: functional; settings: UO-31, 48 h; how it was run: as §1
[52] = test system: SK-MEL-5; assay: Cytotoxicity against human SK-MEL-5 cells after 48 hrs by SRB assay; type: functional; settings: SK-MEL-5, 48 h; how it was run: as §2
[53] = Cytotoxicity against human PC3 cells after 48 hrs by SRB assay; type: functional; settings: PC-3, 48 h; how it was run: as §2
[54] = test system: A549; assay: Cytotoxicity against human A549 cells after 48 hrs by SRB assay; type: functional; settings: A549, 48 h; how it was run: as §2
[55] = Cytotoxicity against human RXF393 cells after 48 hrs by SRB assay; type: functional; settings: RXF 393, 48 h; how it was run: as §2
[56] = Cytotoxicity against human Hs578T cells assessed as reduction of cell viability after 48 hrs by calcein-AM-based fluorescence analysis; type: functional; settings: Hs-578T
How it was run: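 Cells seeded at 3,000 per well in DMEM with 10% FBS and left overnight at 37 °C. A range of compound concentrations or vehicle was then added for 48 h. Cells were washed with DPBS pH 7.4 and loaded with 2 μM calcein-AM for 30 min at 25 °C. Fluorescence read at ex 490/em 520 nm; viability is given relative to untreated control (100%). Mean ± s.d.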

## COc1cc(-c2n[nH]nc2-c2c[nH]c3ccccc23)cc(OC)c1OC
[1]
  GI50: 43 nM
[2]
  GI50: 59 nM
[3]
  GI50: 89 nM
[4]
  GI50: 381 nM
[5]
  GI50: 390 nM
[6]
  GI50: 71 nM
[7]
  GI50: 30 nM
[8]
  GI50: 71 nM
[9]
  GI50: 1160 nM
[10]
  GI50: 35 nM
[11]
  GI50: 33 nM
[12]
  GI50: 160 nM
[13]
  GI50: 112 nM
[14]
  GI50: 61 nM
[15]
  GI50: 90 nM
[16]
  GI50: 32 nM
[17]
  GI50: 36 nM
[18]
  GI50: 34 nM
[19]
  GI50: 28 nM
[20]
  GI50: 42 nM
[21]
  GI50: 42 nM
[22]
  GI50: 90 nM
[23]
  GI50: 90 nM
[24]
  GI50: 270 nM
[25]
  GI50: 35 nM
[26]
  IC50: 18500 nM
[27]
  GI50: 53 nM
[28]
  GI50: 14 nM
[29]
  GI50: 13900 nM
[30]
  GI50: 41 nM
[31]
  GI50: 48 nM
[32]
  GI50: 46 nM
[33]
  GI50: 29 nM
[34]
  GI50: 1390 nM
[35]
  GI50: 1160 nM
[36]
  GI50: 21 nM
[37]
  GI50: 42 nM
[38]
  GI50: 43 nM
[39]
  GI50: 30 nM
[40]
  GI50: 31 nM
[41]
  GI50: 1390 nM
[42]
  GI50: 44 nM
[43]
  GI50: 34 nM
[44]
  GI50: 35 nM
[45]
  GI50: 33 nM
[46]
  GI50: 48 nM
[47]
  GI50: 45 nM
[48]
  GI50: 42 nM
[49]
  GI50: 43 nM
[50]
  GI50: 440 nM
[51]
  GI50: 87 nM
[52]
  GI50: 43 nM
[53]
  GI50: 44 nM
[54]
  GI50: 90 nM
[55]
  GI50: 164 nM

## COc1cc(OC)cc(-c2n[nH]nc2-c2cc3ccccc3s2)c1
[56]
  GI50: 65 nM

From ChEMBL document CHEMBL3751743, “Synthesis and anti-cancer screening of novel heterocyclic-(2H)-1,2,3-triazoles as potential anti-cancer agents” (Medchemcomm, 2015)
